From ChEMBL document CHEMBL1145917, “Neurosteroid analogues. 9. Conformationally constrained pregnanes: structure-activity studies of 13,24-cyclo-18,21-dinorcholane analogues of the GABA modulatory and anesthetic steroids (3alpha,5alpha)- and (3alpha,5beta)-3-hydroxypregnan-20-one” (J Med Chem, 2003)

How the values were obtained:
[1] = target: T1, GABA-A receptor; alpha-1/beta-2/gamma-2 (Rattus norvegicus) (UniProt P18508+P62813+P63138); experiment: In vitro current effect against rat GABA receptor alpha-1-beta-2-gamma-2 subunits expressed in Xenopus laevis oocytes at 0.1 uM (ratio +/- compound); assay type: cell-based; settings: Oocyte
How it was run: (§1)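 Two-electrode voltage clamp at -70 mV, 2–5 days after injecting rat α1, β2 and γ2L cRNA (20–40 ng total, equal parts) into defolliculated stage V–VI oocytes held at 18 °C in ND96. Compound was co-applied with 2 μM GABA for 20 s and peak current measured. Value is the ratio of current with/without compound, from at least four oocytes.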

[2] = Hill coefficient for loss of swimming response.; assay type: functional
How it was run: (§2)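 Groups of 10 early pre-limb-bud X. laevis tadpoles were placed in 100 mL oxygenated Ringer's containing compound at various concentrations. Compound came from a 10 mM DMSO stock, about 0.1% DMSO final. Loss of righting and loss of swimming responses were scored. EC50 and Hill coefficient n were taken from a Hill equation fit.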

[3] = Loss of righting reflex in Xenopus laevis tadpole.; assay type: functional, frog; settings: Amphibia, read-out: ED50 (the source's name); how it was run: as §2
[4] = target: T1, GABA-A receptor; alpha-1/beta-2/gamma-2 (Rattus norvegicus); experiment: In vitro current effect against rat GABA receptor alpha-1-beta-2-gamma-2 subunits expressed in Xenopus laevis oocytes at 10 uM (ratio +/- compound); assay type: cell-based; settings: Oocyte; how it was run: as §1
[5] = Hill coefficient for loss of righting response.; assay type: functional; how it was run: as §2
[6] = target: GABA-A receptor; anion channel; experiment: Non-competitive displacement of [35S]TBPS from picrotoxin binding site found in heterogeneous Gamma-aminobutyric acid A receptor in rat brain membranes.; assay type: cell membranes
How it was run: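 Rat brain membranes (washed P2, 0.5 mg/mL final protein) incubated 2 h at room temperature with 5 μM GABA, 2 nM [35S]TBPS and steroid from DMSO (final 1 nM–10 μM) in 200 mM NaCl/50 mM potassium phosphate, pH 7.4. Nonspecific binding defined with 200 μM picrotoxinin. Filtration, scintillation counting, Hill fit for IC50. Triplicate points, two or three curves per steroid.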

[7] = target: T1, GABA-A receptor; alpha-1/beta-2/gamma-2 (Rattus norvegicus); experiment: In vitro direct current effect against rat GABA receptor alpha-1-beta-2-gamma-2 subunits expressed in Xenopus laevis oocytes at 10 uM (ratio +/- compound, without GABA); assay type: cell-based; settings: Oocyte
How it was run: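 Same oocyte α1β2γ2L voltage-clamp setup at -70 mV, with peak current over 20 s applications. Compound was applied at 10 μM without GABA. Directly gated current is expressed as a ratio to the current evoked by 2 μM GABA, from at least four oocytes.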

[8] = target: T1, GABA-A receptor; alpha-1/beta-2/gamma-2 (Rattus norvegicus); experiment: In vitro current effect against rat GABA receptor alpha-1-beta-2-gamma-2 subunits expressed in Xenopus laevis oocytes at 1 uM (ratio +/- compound); assay type: cell-based; settings: Oocyte; how it was run: as §1
[9] = Hill coefficient for displacement of [35S]TBPS.; assay type: functional
How it was run: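 Rat brain membrane P2 fraction washed three times in 200 mM NaCl / 50 mM potassium phosphate, pH 7.4. Assay used 0.5 mg/mL protein, 5 μM GABA, 2 nM [35S]TBPS and steroid at 1 nM–10 μM final (0.5% DMSO), 2 h at room temperature, then filtration and scintillation counting. Nonspecific binding was taken with 200 μM picrotoxinin. Triplicate points, 2–3 curves per steroid; Hill equation fit gives n.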

[10] = Loss of swimming behavior in Xenopus laevis tadpole.; assay type: functional, frog; settings: Amphibia, read-out: ED50 (the source's name); how it was run: as §2

SMILES	Ratio [1]	nHill [2]	EC50 [3] [µM]	Ratio [4]	nHill [5]	IC50 [6] [µM]	Ratio [7]	Ratio [8]	nHill [9]	EC50 [10] [µM]
C[C@]12CC[C@@H](O)C[C@@H]1CC[C@H]1[C@@H]3CCC4CCC(=O)C[C@@]43CC[C@@H]12 (stereo partly drawn)	1.39	-16.7	1.12	6.49	-1.75	0.334	0.32	1.64	1.14	3.58
C[C@]12CC[C@@H](O)C[C@H]1CC[C@H]1[C@@H]3CCC4C(=O)CCC[C@@]43CC[C@@H]12 (stereo partly drawn)	0.93	-33.5	0.94	1.51	-1.23	1.78	-0.25	1.12	1.36	5.48
C[C@]12CC[C@@H](O)C[C@@H]1CC[C@H]1C3CCC4C(=O)C=CC[C@@]43CC[C@@H]12 (single isomer, unassigned)	1.49	–	3.38	9.07	-2.79	0.373	0.72	5.87	1.17	–
C[C@]12CC[C@@H](O)C[C@@H]1CC[C@@H]1[C@@H]2CC[C@]23C(=O)CCCC2CC[C@@H]13 (stereo partly drawn)	1.22	-36.5	0.32	10.7	-1.75	0.301	0.39	3.05	1.01	1.73
C[C@]12CC[C@@H](O)C[C@H]1CC[C@@H]1[C@@H]2CC[C@]23C(=O)C=CC[C@H]2CC[C@@H]13	1.36	-18.6	0.4	21.4	-4.97	0.105	0.2	3.15	0.9	1
C[C@]12CC[C@@H](O)C[C@H]1CC[C@H]1[C@@H]3CCC4CC(=O)CC[C@@]43CC[C@@H]12 (stereo partly drawn)	0.97	-18.7	2.47	2.65	-1.86	3.23	-0.1	1.11	0.73	9.43
C[C@]12CC[C@@H](O)C[C@@H]1CC[C@@H]1[C@@H]2CC[C@]23C(=O)C=CC[C@H]2CC[C@@H]13	1.98	-24.2	1.2	9.45	–	0.197	0.07	8.33	1.03	2.66
C[C@]12CC[C@@H](O)C[C@H]1CC[C@@H]1[C@@H]2CC[C@]23C(=O)CCCC2CC[C@@H]13 (stereo partly drawn)	1.26	-18.2	0.04	10.4	-4.97	0.329	0.04	3.45	0.95	0.89
C[C@]12CC[C@@H](O)C[C@@H]1CC[C@H]1[C@@H]3CCC4C=CC(=O)C[C@@]43CC[C@@H]12 (stereo partly drawn)	1.59	-17	1.28	16.6	-1.16	0.243	0.35	5.53	0.89	10
C[C@]12CC[C@@H](O)C[C@@H]1CC[C@@H]1[C@@H]2CC[C@]23C=CC(=O)C[C@H]2CC[C@@H]13	1.12	-33.5	0.73	5.07	-1.57	1.26	-0.04	1.54	1	5.48
C[C@]12CC[C@@H](O)C[C@H]1CC[C@H]1C3CCC4C(=O)C=CC[C@@]43CC[C@@H]12 (single isomer, unassigned)	1.07	-19.8	2.56	2.34	-1.59	1.57	0.11	1.17	1.15	8.95
C[C@]12CC[C@@H](O)C[C@@H]1CC[C@H]1[C@@H]3CCC4C(=O)CCC[C@@]43CC[C@@H]12 (stereo partly drawn)	1.01	-33.5	1.36	2.28	-2.51	0.514	0	1.44	0.84	5.45
C[C@]12CC[C@@H](O)C[C@@H]1CC[C@H]1[C@@H]3CCC4CC(=O)CC[C@@]43CC[C@@H]12 (stereo partly drawn)	1.3	–	2.37	2.93	-2.02	1.44	0.06	1.61	0.95	–
CC(=O)[C@H]1CC[C@H]2[C@@H]3CC[C@H]4C[C@H](O)CC[C@]4(C)[C@H]3CC[C@]12C [BREXANOLONE]	1.26	-7.5	0.42	9.65	-1.83	–	0.37	3.89	0.89	5.5
C[C@]12CC[C@@H](O)C[C@H]1CC[C@H]1[C@@H]3CCC4CCC(=O)C[C@@]43CC[C@@H]12 (stereo partly drawn)	0.97	-17.5	1.44	3.17	-3.02	0.899	0.01	1.03	0.89	3.55
CC(=O)[C@H]1CC[C@H]2[C@@H]3CC[C@@H]4C[C@H](O)CC[C@]4(C)[C@H]3CC[C@]12C [ELTANOLONE]	1.2	-6.93	0.063	9.77	-1.54	–	0.06	2.82	0.57	0.3
C[C@]12CC[C@@H](O)C[C@H]1CC[C@@H]1[C@@H]2CC[C@]23C=CC(=O)C[C@H]2CC[C@@H]13	1.87	-33.5	0.56	4.44	-1.5	4.75	0.26	1.8	0.95	5.48
C[C@]12CC[C@@H](O)C[C@H]1CC[C@H]1[C@@H]3CCC4C=CC(=O)C[C@@]43CC[C@@H]12 (stereo partly drawn)	1.07	-22.1	1.05	4.5	-16.6	0.268	-0.02	1.83	0.64	2.72
